Reference: ChEMBL document CHEMBL1921714, “Discovery of aminobenzyloxyarylamides as κ opioid receptor selective antagonists: application to preclinical development of a κ opioid receptor antagonist receptor occupancy tracer” (J Med Chem, 2011)
The source made the active and inactive calls. The rule behind the calls is not given here.

What was measured:
[1] = tested on: CHO; experiment: Selectivity ratio of Kb for human opioid mu receptor expressed in CHO cells to Kb for human opioid kappa receptor expressed in CHO cells; assay type: cell-based
Procedure, shortened: (§1)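 Kb ratios from antagonist [35S]GTP-γ-S SPA on CHO (κ, μ) or HEK293 (δ) membranes. Agonists at about 80% maximal: U69,593 300 nM (κ), DAMGO 1 μM (μ), DPDPE 30 nM (δ). 11-point curves, top 1 or 10 μM. Nonspecific binding: NorBNI, naltrexone or naltriben, each 10 μM. Kb = IC50/(1+D/EC50); geometric means with SEM.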

[2] = tested on: Striatum; experiment: Drug uptake in rat striatum at 3 ug/kg, iv pretreated 1 hr with 3-Fluoro-4-[4-[[ (2S)-2-(3-fluorophenyl)pyrrolidin-1-yl]methyl]- phenoxy]benzamide measured after 40 mins by LC/MS-MS analysis; assay type: ADME, organism-based; conditions: in vivo, 0.003 mg/kg
Procedure, shortened: (§2)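 Rats were pretreated 1 h with the κ antagonist at a range of doses, then given tracer at 3 ug/kg iv. Brains were taken 40 min after tracer. Striatum and cerebellum were extracted in acetonitrile/0.1% formic acid and tracer levels quantified by LC/MS/MS.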

[3] = tested on: Nucleic Acid; experiment: Ratio of drug uptake in striatum to cerebellum in rat at 3 ug/kg, iv measured after 40 mins by LC/MS/MS analysis; assay type: ADME, organism-based; conditions: in vivo, 0.003 mg/kg
Procedure, shortened: (§3)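 Groups of four rats were given iv tracer and killed 20 or 40 min after dosing. Striatum (total binding) and cerebellum (nonspecific, null region) were extracted in acetonitrile/0.1% formic acid and quantified by LC/MS/MS. Binding potential was calculated as (striatum/cerebellum concentration) − 1.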

[4] = target: T1, Delta-type opioid receptor (Homo sapiens, UniProt P41143); experiment: Displacement of [3H]diprenorphine from human opioid delta receptor expressed in HEK293 cells after 120 mins by scintillation counting; assay type: cell-based
Procedure, shortened: (§4)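 11-point curves, 0.01 nM–1 μM final. 120 min at 22 °C, then filtration and scintillation counting. Nonspecific binding set by 10 μM naltrexone. Four-parameter IC50; Ki by Cheng–Prusoff.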

[5] = target: T2, Kappa-type opioid receptor (Homo sapiens, UniProt P41145); experiment: Antagonist activity at human opioid kappa receptor expressed in CHO cells assessed as inhibition of U69593-induced [35S]GTP-gamma-S binding after 4 hrs by scintillation counting; assay type: functional, cell-based
[6] = target: T3, Mu-type opioid receptor (Homo sapiens, UniProt P35372); experiment: Antagonist activity at human opioid mu receptor expressed in CHO cells assessed as inhibition of DAMGO-induced [35S]GTP-gamma-S binding after 4 hrs by scintillation counting; assay type: functional, cell-based
[7] = target: T1, Delta-type opioid receptor; experiment: Agonist activity at human opioid delta receptor expressed in HEK293 cells assessed as stimulation of [35S]-GTPgammaS binding at 10 uM; assay type: functional, cell-based
Procedure, shortened: (§5)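 Agonist mode: membranes from CHO (κ, μ) or HEK293 (δ) cells expressing cloned human receptors, no agonist added, tested at up to 10 μM. [35S]GTP-γ-S (0.5 nM final) binding in HEPES pH 7.4, MgCl2, NaCl, EDTA, DTT, 200 μM GDP. Read by WGA SPA beads after 2 h (δ) or 4 h (κ, μ) at room temperature, then 4 °C overnight.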

[8] = tested on: HEK293; experiment: Selectivity ratio of Ki for human opioid delta receptor expressed in HEK293 cells to Ki for human opioid kappa receptor expressed in CHO cells; assay type: cell-based
[9] = tested on: Striatum; experiment: Drug uptake in rat striatum at 3 ug/kg, iv measured after 40 mins by LC/MS-MS analysis; assay type: ADME, organism-based; conditions: in vivo, 0.003 mg/kg
Procedure, shortened: (§6)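 Groups of four rats received a single iv tracer dose and were killed 20 or 40 min later. Striatum was weighed, homogenized in 4 volumes acetonitrile/0.1% formic acid and centrifuged. The supernatant was diluted and analysed by LC/MS/MS against standards spiked into naive rat brain. %SUV = tissue amount/injected dose × 100.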

[10] = tested on: Cerebellum; experiment: Drug uptake in rat cerebellum at 3 ug/kg, iv pretreated 1 hr with 3-Fluoro-4-[4-[[ (2S)-2-(3-fluorophenyl)pyrrolidin-1-yl]methyl]- phenoxy]benzamide measured after 40 mins by LC/MS-MS analysis; assay type: ADME, organism-based; conditions: in vivo, 0.003 mg/kg; procedure, shortened: as §2
[11] = target: T2, Kappa-type opioid receptor; experiment: Agonist activity at human opioid kappa receptor expressed in CHO cells assessed as stimulation of [35S]-GTPgammaS binding at 10 uM; assay type: functional, cell-based; procedure, shortened: as §5
[12] = target: T3, Mu-type opioid receptor; experiment: Agonist activity at human opioid mu receptor expressed in CHO cells assessed as stimulation of [35S]-GTPgammaS binding at 10 uM; assay type: functional, cell-based; procedure, shortened: as §5
[13] = target: T3, Mu-type opioid receptor; experiment: Displacement of [3H]diprenorphine from human opioid mu receptor expressed in CHO cells after 120 mins by scintillation counting; assay type: cell-based; procedure, shortened: as §4
[14] = target: T2, Kappa-type opioid receptor; experiment: Displacement of [3H]diprenorphine from human opioid kappa receptor expressed in CHO cells after 120 mins by scintillation counting; assay type: cell-based; procedure, shortened: as §4
[15] = tested on: CHO; experiment: Selectivity ratio of Ki for human opioid mu receptor expressed in CHO cells to Ki for human opioid kappa receptor expressed in CHO cells; assay type: cell-based
[16] = target: T1, Delta-type opioid receptor; experiment: Antagonist activity at human opioid delta receptor expressed in HEK293 cells assessed as inhibition of DPDPE-induced [35S]GTP-gamma-S binding after 4 hrs by scintillation counting; assay type: functional, cell-based
[17] = tested on: HEK293; experiment: Selectivity ratio of Kb for human opioid delta receptor expressed in HEK293 cells to Kb for human opioid kappa receptor expressed in CHO cells; assay type: cell-based; procedure, shortened: as §1
[18] = tested on: Rattus norvegicus; experiment: Antinociceptive activity in po dosed rat assessed as reversal of agonist […]-induced pain by formalin test; assay type: functional
[19] = tested on: Rattus norvegicus; experiment: Reversal of […] in po dosed rat; assay type: functional
[20] = tested on: Rattus norvegicus; experiment: In vivo receptor occupancy of opioid kappa in iv dosed rat striatum after 40 mins by 3-Chloro-4-[4-[ [ (2S)-2-(3-pyridyl)pyrrolidin-1-yl]methyl]phenoxy]- benzamide displacement assay; assay type: functional
[21] = tested on: Striatum; experiment: Drug uptake in rat striatum at 1 ug/kg, iv measured after 40 mins by LC/MS-MS analysis; assay type: ADME, organism-based; conditions: in vivo, 0.001 mg/kg; procedure, shortened: as §6
[22] = tested on: Nucleic Acid; experiment: Ratio of drug uptake in striatum to cerebellum in rat at 30 ug/kg, iv measured after 40 mins by LC/MS/MS analysis; assay type: ADME, organism-based; conditions: in vivo, 0.03 mg/kg; procedure, shortened: as §3
[23] = tested on: Striatum; experiment: Drug uptake in rat striatum at 30 ug/kg, iv measured after 40 mins by LC/MS-MS analysis; assay type: ADME, organism-based; conditions: in vivo, 0.03 mg/kg; procedure, shortened: as §6
[24] = tested on: Striatum; experiment: Drug uptake in rat striatum at 1.5 ug/kg, iv measured after 40 mins by LC/MS-MS analysis; assay type: ADME, organism-based; conditions: in vivo, 0.0015 mg/kg
Procedure, shortened: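 Groups of four rats received a single iv tracer dose and were killed 20 or 40 min later. Striatum was weighed, sonicated in 4 volumes of acetonitrile with 0.1% formic acid, and centrifuged. The supernatant was diluted with water and analysed by C18 LC/MS/MS (precursor-to-product ion transition) against standards spiked into naive rat brain. %SUV = (tissue amount / injected dose) × 100.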

[25] = tested on: Nucleic Acid; experiment: Ratio of drug uptake in striatum to cerebellum in rat at 1.5 ug/kg, iv measured after 40 mins by LC/MS/MS analysis; assay type: ADME, organism-based; conditions: in vivo, 0.0015 mg/kg
Procedure, shortened: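 Rats (groups of four) given a single iv tracer dose, killed 20 or 40 min later. Striatum and cerebellum weighed, homogenised by ultrasonic probe in four volumes acetonitrile with 0.1% formic acid, centrifuged, supernatant diluted with water. Read-out is LC/MS/MS on C18 column monitoring precursor-to-product transitions, quantified against standards spiked into untreated rat brain. Binding potential = (striatum/cerebellum) − 1.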

T3 sequence (P35372 whole entry): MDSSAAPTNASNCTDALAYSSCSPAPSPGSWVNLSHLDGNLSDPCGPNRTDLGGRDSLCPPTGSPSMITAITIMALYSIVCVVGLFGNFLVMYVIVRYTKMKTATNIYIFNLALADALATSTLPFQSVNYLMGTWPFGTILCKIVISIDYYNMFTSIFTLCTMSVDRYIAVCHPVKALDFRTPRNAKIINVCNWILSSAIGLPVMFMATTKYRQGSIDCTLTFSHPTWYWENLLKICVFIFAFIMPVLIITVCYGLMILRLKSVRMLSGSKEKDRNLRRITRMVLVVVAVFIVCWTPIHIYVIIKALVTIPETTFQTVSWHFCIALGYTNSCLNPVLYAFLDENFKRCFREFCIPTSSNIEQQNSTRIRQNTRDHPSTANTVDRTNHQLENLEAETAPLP
T1 sequence (P41143 whole entry): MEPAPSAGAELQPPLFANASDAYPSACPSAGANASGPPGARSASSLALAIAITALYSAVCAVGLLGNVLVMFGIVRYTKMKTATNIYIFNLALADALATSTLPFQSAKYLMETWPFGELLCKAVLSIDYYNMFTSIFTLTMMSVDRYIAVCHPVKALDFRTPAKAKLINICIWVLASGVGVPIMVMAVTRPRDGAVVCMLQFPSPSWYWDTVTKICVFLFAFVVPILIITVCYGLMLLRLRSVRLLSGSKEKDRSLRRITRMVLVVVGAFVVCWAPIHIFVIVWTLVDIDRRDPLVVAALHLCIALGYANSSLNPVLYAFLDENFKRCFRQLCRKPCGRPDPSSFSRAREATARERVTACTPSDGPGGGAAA
T2 sequence (P41145 whole entry): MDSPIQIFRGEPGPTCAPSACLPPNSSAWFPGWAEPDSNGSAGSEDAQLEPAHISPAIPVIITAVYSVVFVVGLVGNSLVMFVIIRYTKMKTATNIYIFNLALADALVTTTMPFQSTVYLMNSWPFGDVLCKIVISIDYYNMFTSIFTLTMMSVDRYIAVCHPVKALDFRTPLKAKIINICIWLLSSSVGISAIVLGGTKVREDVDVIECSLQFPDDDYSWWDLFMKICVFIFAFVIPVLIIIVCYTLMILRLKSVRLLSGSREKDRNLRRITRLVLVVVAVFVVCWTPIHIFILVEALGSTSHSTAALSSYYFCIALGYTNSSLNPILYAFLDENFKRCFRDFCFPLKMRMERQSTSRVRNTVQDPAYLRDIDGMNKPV

SMILES: NC(=O)c1ccc(Oc2ccc(CN3CCC[C@H]3c3cccnc3)cc2)c(Cl)c1
- Ratio [1]: 11
- Drug uptake [2]: Active
- Ratio [3]: 1.2
- Ki [4]: 153 nM
- Kb [5]: 0.632 nM
- Kb [6]: 6.8 nM
- Activity [7]: inactive
- Ratio Ki [8]: 212
- SUV [9]: 67%
- Drug uptake [10]: Not Active
- Activity [11]: inactive
- Activity [12]: inactive
- Ki [13]: 25.8 nM
- Ki [14]: 0.722 nM
- Ratio Ki [15]: 36
- Kb [16]: 83.3 nM
- Ratio [17]: 132

SMILES: NC(=O)c1ccc(Oc2ccc(CN3CCCC3c3ccccc3)cc2)nc1 (racemic)
- Ratio [1]: 9
- Ki [4]: > 500 nM
- Kb [5]: 17 nM
- Kb [6]: 150 nM
- Activity [7]: inactive
- Ratio Ki [8]: > 50
- Activity [11]: inactive
- Activity [12]: inactive
- Ki [13]: 232 nM
- Ki [14]: 9.21 nM
- Ratio Ki [15]: 25
- Kb [16]: 635 nM
- Ratio [17]: 37

SMILES: Cc1cc(C)cc([C@H]2CCCN2Cc2ccc(Oc3ccc(C(N)=O)cc3F)cc2)c1
- Ratio [1]: 2
- Ki [4]: 165 nM
- Kb [5]: 44.8 nM
- Kb [6]: 69.6 nM
- Activity [7]: inactive
- Ratio Ki [8]: 12
- Activity [11]: inactive
- Activity [12]: inactive
- Ki [13]: 101 nM
- Ki [14]: 14 nM
- Ratio Ki [15]: 7
- Kb [16]: 220 nM
- Ratio [17]: 5

SMILES: CC(C)[C@@H](CN1CC[C@@](C)(c2cccc(O)c2)[C@@H](C)C1)NC(=O)[C@H]1Cc2ccc(O)cc2CN1C
- Ratio [1]: 69
- Ki [4]: > 500 nM
- Kb [5]: 0.162 nM
- Kb [6]: 11.2 nM
- Activity [7]: inactive
- Ratio Ki [8]: > 3200
- SUV [9]: 23%
- Activity [11]: inactive
- Activity [12]: inactive
- Ki [13]: 30.8 nM
- Ki [14]: 0.153 nM
- Ratio Ki [15]: 201
- Kb [16]: 619 nM
- Ratio [17]: 3820

SMILES: NC(=O)c1ccc(Oc2ccc(CN3CCC[C@H]3c3cccc(F)c3)cc2)c(F)c1
- Ratio [1]: 14
- Ratio [3]: 0.2
- Ki [4]: 211 nM
- Kb [5]: 1.57 nM
- Kb [6]: 21.3 nM
- ED50 [18]: 0.24 mg/kg
- Activity [7]: inactive
- Ratio Ki [8]: 373
- Activity [11]: inactive
- ED50 [19]: 30 mg/kg
- Activity [12]: inactive
- Ki [13]: 35.8 nM
- Ki [14]: 0.565 nM
- ED50 [20]: 0.06 mg/kg
- Ratio Ki [15]: 63
- Kb [16]: 293 nM
- Ratio [17]: 187

SMILES: CC1(C)CN(Cc2ccc(Oc3ccc(C(N)=O)cn3)cc2)[C@@H]1c1ccccc1
- Ratio [1]: 15
- Ki [4]: > 500 nM
- Kb [5]: 2.46 nM
- Kb [6]: 36.6 nM
- Activity [7]: inactive
- Activity [11]: inactive
- Activity [12]: inactive
- SUV [21]: 270%
- Ki [13]: 43.1 nM
- Ki [14]: 1.05 nM
- Kb [16]: 338 nM
- Ratio [17]: 137

SMILES: NC(=O)c1ccc(Oc2ccc(CN3CCC[C@@H]3c3cccc(F)c3)cc2)c(F)c1
- Ratio [1]: > 5
- Ki [4]: > 500 nM
- Kb [5]: 88.7 nM
- Kb [6]: > 500 nM
- Activity [7]: inactive
- Ratio Ki [8]: > 9
- Activity [11]: inactive
- Activity [12]: inactive
- Ki [13]: > 500 nM
- Ki [14]: 53.7 nM
- Ratio Ki [15]: > 9
- Kb [16]: > 1000 nM
- Ratio [17]: > 5

SMILES: NC(=O)c1ccc(Oc2ccc(CN3CCCC3c3cccnc3)cc2)nc1 (racemic)
- Ratio [1]: 19
- Ki [4]: > 500 nM
- Kb [5]: 5.89 nM
- Ratio [22]: 2.2
- Kb [6]: 110 nM
- Activity [7]: inactive
- Ratio Ki [8]: > 330
- Activity [11]: inactive
- Activity [12]: inactive
- SUV [23]: 13%
- Ki [13]: 39.6 nM
- Ki [14]: 1.49 nM
- Ratio Ki [15]: 27
- Kb [16]: 407 nM
- Ratio [17]: 69

SMILES: COC(=O)N1CCN(C(=O)Cc2ccc(Cl)c(Cl)c2)[C@H](CN2CCCC2)C1
- SUV [24]: 50%
- Ki [4]: 422 nM
- Activity [7]: inactive
- Ratio Ki [8]: 841
- Activity [11]: inactive
- Activity [12]: inactive
- Ki [13]: 34.7 nM
- Ki [14]: 0.502 nM
- Ratio Ki [15]: 69
- Ratio [25]: 1.5
